Laboratory results as given in ChEMBL document CHEMBL2429786, “New serotonin 5-HT1A receptor agonists endowed with antinociceptive activity in vivo” (J Med Chem, 2013).
Calls of active or inactive are those of the source. The calls are words filed in the database; no cut-off is given here.

Legend:
[1] = biological target: T1, 5-hydroxytryptamine receptor 1A (Rattus norvegicus, UniProt P19327); experiment: Displacement of [3H]-8-OH-DPAT from 5-HT1A receptor in Sprague-Dawley rat cerebral cortex after 15 mins; format: tissue-based
T1 sequence (P19327 whole entry): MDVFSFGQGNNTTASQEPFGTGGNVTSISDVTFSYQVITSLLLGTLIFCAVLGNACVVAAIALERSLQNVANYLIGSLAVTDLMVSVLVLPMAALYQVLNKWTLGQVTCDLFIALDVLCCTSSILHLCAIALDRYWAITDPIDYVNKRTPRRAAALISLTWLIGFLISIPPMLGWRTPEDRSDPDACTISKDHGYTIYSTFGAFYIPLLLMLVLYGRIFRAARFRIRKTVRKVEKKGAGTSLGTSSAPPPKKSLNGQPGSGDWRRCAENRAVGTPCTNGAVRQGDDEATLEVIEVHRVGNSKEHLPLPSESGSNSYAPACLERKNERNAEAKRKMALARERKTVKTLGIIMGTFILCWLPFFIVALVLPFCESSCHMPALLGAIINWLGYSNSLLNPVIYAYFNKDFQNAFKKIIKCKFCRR

[2] = biological target: 5-hydroxytryptamine receptor 7 (Rattus norvegicus, UniProt P32305); experiment: Displacement of [3H]-5-CT from 5-HT7 receptor in Sprague-Dawley rat hypothalamus after 120 mins
5-hydroxytryptamine receptor 7, sequence (P32305 whole entry): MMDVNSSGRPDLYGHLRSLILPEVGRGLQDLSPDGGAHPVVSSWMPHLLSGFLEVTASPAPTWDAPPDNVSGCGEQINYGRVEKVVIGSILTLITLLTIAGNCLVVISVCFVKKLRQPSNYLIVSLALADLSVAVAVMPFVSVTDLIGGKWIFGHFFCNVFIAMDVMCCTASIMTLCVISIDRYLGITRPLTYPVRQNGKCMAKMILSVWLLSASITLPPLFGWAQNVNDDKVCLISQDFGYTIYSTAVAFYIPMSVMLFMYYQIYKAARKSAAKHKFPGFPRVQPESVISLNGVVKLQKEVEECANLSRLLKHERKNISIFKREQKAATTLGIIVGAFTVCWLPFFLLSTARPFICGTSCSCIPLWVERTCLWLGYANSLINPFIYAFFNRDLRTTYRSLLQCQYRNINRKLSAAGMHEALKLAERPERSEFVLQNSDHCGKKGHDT

[3] = biological target: 5-hydroxytryptamine receptor 4 (Rattus norvegicus, UniProt Q62758); experiment: Displacement of [3H]GR113808 from 5-HT4 receptor in Sprague-Dawley rat striatum after 30 mins
5-hydroxytryptamine receptor 4, sequence (Q62758 whole entry): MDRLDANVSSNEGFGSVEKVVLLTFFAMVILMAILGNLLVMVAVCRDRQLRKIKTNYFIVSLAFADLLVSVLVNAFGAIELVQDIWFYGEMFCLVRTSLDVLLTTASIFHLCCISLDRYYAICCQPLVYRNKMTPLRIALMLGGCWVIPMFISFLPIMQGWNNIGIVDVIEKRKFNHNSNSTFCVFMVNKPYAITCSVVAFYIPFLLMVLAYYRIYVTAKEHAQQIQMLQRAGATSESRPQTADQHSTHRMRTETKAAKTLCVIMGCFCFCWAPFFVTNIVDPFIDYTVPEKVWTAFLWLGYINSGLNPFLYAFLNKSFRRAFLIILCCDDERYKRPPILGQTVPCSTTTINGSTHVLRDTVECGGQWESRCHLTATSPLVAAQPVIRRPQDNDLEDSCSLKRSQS

[4] = biological target: T2, 5-hydroxytryptamine receptor 3A (Rattus norvegicus, UniProt P35563); experiment: Displacement of [3H]LY 278584 from 5-HT3 receptor in Sprague-Dawley rat cerebral cortex after 30 mins; format: tissue-based
T2 sequence (P35563 whole entry): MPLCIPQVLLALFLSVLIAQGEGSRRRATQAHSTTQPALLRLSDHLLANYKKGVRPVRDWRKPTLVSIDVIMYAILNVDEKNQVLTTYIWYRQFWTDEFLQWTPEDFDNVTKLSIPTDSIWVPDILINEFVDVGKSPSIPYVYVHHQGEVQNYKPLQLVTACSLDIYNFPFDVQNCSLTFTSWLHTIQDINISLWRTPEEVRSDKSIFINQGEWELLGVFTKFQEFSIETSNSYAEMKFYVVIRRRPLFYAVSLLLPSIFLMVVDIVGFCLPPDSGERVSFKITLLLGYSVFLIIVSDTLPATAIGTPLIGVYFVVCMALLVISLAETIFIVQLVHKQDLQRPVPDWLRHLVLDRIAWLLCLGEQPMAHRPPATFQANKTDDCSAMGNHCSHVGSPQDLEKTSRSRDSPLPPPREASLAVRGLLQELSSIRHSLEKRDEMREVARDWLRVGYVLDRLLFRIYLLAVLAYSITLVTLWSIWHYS

[5] = biological target: 5-hydroxytryptamine receptor 2A (Rattus norvegicus, UniProt P14842); experiment: Displacement of [3H]ketanserin from 5-HT2A receptor in Sprague-Dawley rat frontal cortex after 15 mins; format: tissue-based
5-hydroxytryptamine receptor 2A, sequence (P14842 whole entry): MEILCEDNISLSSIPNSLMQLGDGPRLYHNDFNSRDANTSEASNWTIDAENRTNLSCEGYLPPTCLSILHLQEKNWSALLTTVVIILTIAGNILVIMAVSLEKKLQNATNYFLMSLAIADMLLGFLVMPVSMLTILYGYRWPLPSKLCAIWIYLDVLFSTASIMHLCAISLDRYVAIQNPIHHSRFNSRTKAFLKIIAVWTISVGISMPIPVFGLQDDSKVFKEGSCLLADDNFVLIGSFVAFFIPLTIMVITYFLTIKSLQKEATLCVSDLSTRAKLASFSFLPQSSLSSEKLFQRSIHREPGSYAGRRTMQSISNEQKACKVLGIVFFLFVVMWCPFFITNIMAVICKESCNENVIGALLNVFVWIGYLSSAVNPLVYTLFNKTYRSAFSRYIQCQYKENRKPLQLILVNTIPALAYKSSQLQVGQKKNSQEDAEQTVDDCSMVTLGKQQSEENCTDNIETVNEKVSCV

[6] = system: Mus musculus; experiment: Antinociceptive activity in CD-1 mouse assessed as reduction of formalin-induced paw licking activity at 3 mg/kg, ip administered 15 mins prior to formalin-challenge measured after 15 to 30 mins; format: functional, organism-based; set-up: dose 3 mg/kg
[7] = biological target: Albumin (Homo sapiens, UniProt P02768); experiment: Binding affinity to human serum albumin at 5 uM after 12 mins by HPLC-MS analysis relative to control; format: ADME; settings: isolated protein, 0.2 h
Albumin, sequence (P02768 whole entry): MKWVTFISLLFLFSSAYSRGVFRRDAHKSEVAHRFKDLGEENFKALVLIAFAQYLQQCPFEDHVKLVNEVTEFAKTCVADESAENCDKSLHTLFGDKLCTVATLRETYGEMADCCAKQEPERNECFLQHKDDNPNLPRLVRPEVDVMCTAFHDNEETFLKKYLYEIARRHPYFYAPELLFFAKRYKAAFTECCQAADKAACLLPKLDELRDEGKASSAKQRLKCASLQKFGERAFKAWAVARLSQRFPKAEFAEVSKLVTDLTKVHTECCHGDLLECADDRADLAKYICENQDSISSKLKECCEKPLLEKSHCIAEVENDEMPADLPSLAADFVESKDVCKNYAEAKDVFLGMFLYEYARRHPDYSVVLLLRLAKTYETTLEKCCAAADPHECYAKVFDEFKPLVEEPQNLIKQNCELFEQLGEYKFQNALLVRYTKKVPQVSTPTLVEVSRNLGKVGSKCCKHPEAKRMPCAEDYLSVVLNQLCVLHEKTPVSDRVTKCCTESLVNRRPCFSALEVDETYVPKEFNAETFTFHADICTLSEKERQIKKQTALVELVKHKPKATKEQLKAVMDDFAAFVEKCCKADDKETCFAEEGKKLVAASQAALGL

[8] = biological target: CYP2D6 (Homo sapiens, UniProt P10635); experiment: Inhibition of human recombinant microsomal CYP2D6 using {3-[2-(N,N-diethyl-N-methylamino)ethyl]-7-methoxy-4-methylcoumarin} as substrate assessed as remaining activity at 10 uM after 30 mins by spectrofluorimetric analysis relative to control; format: ADME; settings: read-out: Activity
CYP2D6, sequence (P10635 whole entry): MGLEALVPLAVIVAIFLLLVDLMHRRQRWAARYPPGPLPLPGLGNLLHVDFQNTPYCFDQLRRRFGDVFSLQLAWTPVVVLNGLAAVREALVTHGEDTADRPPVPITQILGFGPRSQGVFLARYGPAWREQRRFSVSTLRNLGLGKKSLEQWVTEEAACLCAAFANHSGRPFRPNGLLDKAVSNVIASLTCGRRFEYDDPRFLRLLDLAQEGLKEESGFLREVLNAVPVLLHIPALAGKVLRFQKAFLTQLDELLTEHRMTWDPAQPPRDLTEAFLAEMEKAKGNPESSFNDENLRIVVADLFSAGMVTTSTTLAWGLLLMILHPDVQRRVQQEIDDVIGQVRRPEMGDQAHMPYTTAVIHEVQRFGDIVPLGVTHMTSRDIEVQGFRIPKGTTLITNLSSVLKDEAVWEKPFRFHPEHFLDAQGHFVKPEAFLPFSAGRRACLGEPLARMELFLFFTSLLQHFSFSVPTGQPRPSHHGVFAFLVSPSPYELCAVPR

[9] = Half life in human liver microsomes at 1 to 5 uM by HPLC-MS analysis; format: ADME, Microsome
Method in brief: (§1)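 Incubation mixtures pre-equilibrated at 37 °C with NADPH and MgCl2, then rat or human liver microsomes added to start the reaction. Aliquots were withdrawn and quenched at several time points, and percent parent remaining was measured by HPLC-MS and plotted against time. t1/2 was taken from the slope of peak area over time and used to calculate CLint.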

[10] = Intrinsic clearance in human liver microsomes at 1 to 5 uM by HPLC-MS analysis; format: ADME, Microsome; settings: read-out: CLH; method in brief: as §1
[11] = Intrinsic clearance in Sprague-Dawley rat liver microsomes at 1 to 5 uM by HPLC-MS analysis; format: ADME, Microsome; settings: read-out: CLH; method in brief: as §1
[12] = Half life in Sprague-Dawley rat liver microsomes at 1 to 5 uM by HPLC-MS analysis; format: ADME, Microsome; method in brief: as §1
[13] = species on record: Mus musculus; experiment: Hypothermic activity in Swiss mouse assessed as change in rectal temperature after 60 mins; format: functional; settings: 1 h, read-out: MED
[14] = biological target: T3, 5-hydroxytryptamine receptor 1A (Homo sapiens, UniProt P08908); experiment: Agonist activity at human 5-HT1A receptor expressed in human HeLa cells assessed as inhibition of forskolin-stimulated cAMP formation after 10 mins by RIA; format: functional, cell-based
T3 sequence (P08908 whole entry): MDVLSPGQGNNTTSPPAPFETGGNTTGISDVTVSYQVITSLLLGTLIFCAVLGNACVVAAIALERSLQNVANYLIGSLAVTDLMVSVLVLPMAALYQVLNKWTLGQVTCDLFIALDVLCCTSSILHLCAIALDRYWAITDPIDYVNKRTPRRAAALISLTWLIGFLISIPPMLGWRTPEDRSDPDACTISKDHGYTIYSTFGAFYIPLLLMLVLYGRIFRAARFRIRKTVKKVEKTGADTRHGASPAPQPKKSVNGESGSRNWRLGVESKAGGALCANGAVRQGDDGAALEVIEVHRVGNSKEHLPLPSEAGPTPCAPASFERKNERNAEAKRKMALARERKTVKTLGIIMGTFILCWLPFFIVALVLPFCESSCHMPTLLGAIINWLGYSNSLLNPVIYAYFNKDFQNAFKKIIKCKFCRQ

[15] = system: Mus musculus; experiment: Antinociceptive activity in CD-1 mouse assessed as reduction of formalin-induced paw licking activity at 100 mg/kg, ip administered 15 mins prior to formalin-challenge measured after 5 to 30 mins; format: functional, organism-based; set-up: dose 100 mg/kg
Method in brief: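 Formalin injected intradermally in mice. Formalin-induced nociceptive behaviour is scored separately in the early and late phases of the test.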

[16] = biological target: T3, 5-hydroxytryptamine receptor 1A; experiment: Partial agonist activity at human 5-HT1A receptor expressed in human HeLa cells assessed as inhibition of forskolin-stimulated cAMP formation after 10 mins by RIA; format: functional, cell-based

O=C1C2CCCN2C(=O)N1CCCCNCCOc1ccccc1C(F)(F)F (configuration not stated)
Ki [1]: 0.51 µM

O=C1C2CCCN2C(=O)N1CCCCNCCOc1ccc(C(F)(F)F)cc1 (configuration not stated)
Ki [1]: > 1 µM

O=C1C2CCCN2C(=O)N1CCCCNCCOc1ccc(Br)cc1 (configuration not stated)
Ki [1]: > 1 µM

O=C1C2CCCN2C(=O)N1CCCCNCCOc1ccccc1Br (configuration not stated)
Ki [1]: 0.062 µM

O=C1C2CCCN2C(=O)N1CCCCNCCOc1cccc(-c2ccccc2)c1 (configuration not stated)
Ki [1]: 0.072 µM

COc1cccc(OCCNCCCCN2C(=O)C3CCCN3C2=O)c1 (configuration not stated)
Ki [1]: 0.034 µM | Ki [2]: > 1 µM | Ki [3]: > 1 µM | Ki [4]: > 1 µM | Ki [5]: > 1 µM

O=C1C2CCCN2C(=O)N1CCCCNCCOc1ccccc1-c1ccccc1 (configuration not stated)
Ki [1]: 0.026 µM | Ki [2]: 0.101 µM | Ki [3]: > 1 µM | Ki [4]: > 1 µM | Ki [5]: > 1 µM

CC(C)c1ccccc1OCCNCCCCN1C(=O)C2CCCN2C1=O (configuration not stated)
Ki [1]: 0.038 µM | Ki [2]: > 1 µM | Ki [3]: > 1 µM | Ki [4]: > 1 µM | Ki [5]: 0.26 µM

O=C1C2CCCN2C(=O)N1CCCCNCCOc1cccc(Br)c1 (configuration not stated)
Ki [1]: 0.052 µM | Ki [2]: > 1 µM | Ki [3]: > 1 µM | Ki [4]: > 1 µM | Ki [5]: 0.514 µM

O=C1C2CCCN2C(=O)N1CCCCNCCOc1ccc(-c2ccccc2)cc1 (configuration not stated)
Ki [1]: > 1 µM

COc1cc(COc2cc(N)c(Cl)cc2C(=O)CCC2CCN(CCNS(C)(=O)=O)CC2)cc(OC)c1
Ki [3]: 0.0039 µM

COc1ccccc1OCCNCCCCN1C(=O)C2CCCN2C1=O.Cl (configuration not stated)
Activity [6]: Active | Activity [7]: 25% | activity at 0.5 h, 10 µM [8]: 48% | half-life at up to 5 µM [9]: 3.95 h | CLint scaled at up to 5 µM [10]: 2.6 mL/min/kg | CLint scaled at up to 5 µM [11]: 145 mL/min/kg | half-life at up to 5 µM [12]: 0.162 h | minimal effective dose [13]: 0.625 mg/kg | EC50 [14]: 0.023 µM | Ki [1]: 0.0048 µM | Ki [2]: > 1 µM | Ki [3]: > 1 µM | Ki [4]: > 1 µM | Ki [5]: 0.267 µM

NCC1(CC(=O)O)CCCCC1
Activity [15]: Active

CCc1cccc(OCCNCCCCN2C(=O)C3CCCN3C2=O)c1 (configuration not stated)
Ki [1]: 0.03 µM | Ki [2]: > 1 µM | Ki [3]: > 1 µM | Ki [4]: > 1 µM | Ki [5]: > 1 µM

O=C1C2CCCN2C(=O)N1CCCCNCCOc1cccc2cccnc12 (configuration not stated)
Ki [1]: 0.044 µM | Ki [2]: 0.015 µM | Ki [3]: > 1 µM | Ki [4]: > 1 µM | Ki [5]: > 1 µM

COc1ccccc1CNCCCCN1C(=O)C2CCCN2C1=O (configuration not stated)
Ki [1]: > 1 µM

N#Cc1ccc(OCCNCCCCN2C(=O)C3CCCN3C2=O)cc1 (configuration not stated)
Ki [1]: > 1 µM

NCCc1c[nH]c2ccc(C(N)=O)cc12
Ki [2]: 0.0018 µM

N#Cc1cccc(OCCNCCCCN2C(=O)C3CCCN3C2=O)c1 (configuration not stated)
Ki [1]: > 1 µM

N#Cc1ccccc1OCCNCCCCN1C(=O)C2CCCN2C1=O (configuration not stated)
Ki [1]: > 1 µM

Cc1cccc(OCCNCCCCN2C(=O)C3CCCN3C2=O)c1C (configuration not stated)
Ki [1]: 0.045 µM | Ki [2]: > 1 µM | Ki [3]: > 1 µM | Ki [4]: > 1 µM | Ki [5]: 0.31 µM

O=C1C2CCCN2C(=O)N1CCCCNCCOc1cccc2c1CCCC2 (configuration not stated)
Ki [1]: 0.038 µM | Ki [2]: > 1 µM | Ki [3]: > 1 µM | Ki [4]: > 1 µM | Ki [5]: 0.049 µM

COc1ccc(OCCNCCCCN2C(=O)C3CCCN3C2=O)cc1 (configuration not stated)
Ki [1]: > 1 µM

COc1ccc(OCCNCCCCN2C(=O)C3CCCN3C2=O)c2ccccc12 (configuration not stated)
Ki [1]: 0.027 µM | Ki [2]: 0.301 µM | Ki [3]: > 1 µM | Ki [4]: > 1 µM | Ki [5]: > 1 µM

COc1cc(F)ccc1OCCNCCCCN1C(=O)C2CCCN2C1=O (configuration not stated)
Ki [1]: 0.0374 µM | Ki [2]: > 1 µM | Ki [3]: > 1 µM | Ki [4]: > 1 µM | Ki [5]: > 1 µM

CCc1ccccc1OCCNCCCCN1C(=O)C2CCCN2C1=O.Cl (configuration not stated)
Activity [7]: 55% | activity at 0.5 h, 10 µM [8]: 13% | half-life at up to 5 µM [9]: 2.28 h | CLint scaled at up to 5 µM [10]: 4.6 mL/min/kg | CLint scaled at up to 5 µM [11]: 131 mL/min/kg | half-life at up to 5 µM [12]: 0.178 h | minimal effective dose [13]: 10 mg/kg | EC50 [16]: 1.2 µM | Ki [1]: 0.0168 µM | Ki [2]: 0.185 µM | Ki [3]: > 1 µM | Ki [4]: > 1 µM | Ki [5]: 0.366 µM

O=C1C2CCCN2C(=O)N1CCCCNCCOc1ccc2ccccc2c1 (configuration not stated)
Ki [1]: 0.041 µM | Ki [2]: > 1 µM | Ki [3]: > 1 µM | Ki [4]: > 1 µM | Ki [5]: 0.422 µM

Cl.O=C1C2CCCN2C(=O)N1CCCCNCCOc1ccccc1 (configuration not stated)
Activity [6]: Active | Activity [7]: 38% | activity at 0.5 h, 10 µM [8]: 24% | half-life at up to 5 µM [9]: 2.52 h | CLint scaled at up to 5 µM [10]: 4.1 mL/min/kg | CLint scaled at up to 5 µM [11]: 140 mL/min/kg | half-life at up to 5 µM [12]: 0.167 h | minimal effective dose [13]: 2.5 mg/kg | Ki [2]: > 1 µM | Ki [3]: > 1 µM | Ki [4]: > 1 µM | Ki [5]: > 1 µM

O=C1C2CCCN2C(=O)N1CCCCNCCOc1cccc(C(F)(F)F)c1 (configuration not stated)
Ki [1]: 0.0389 µM

Cl.O=C1C2CCCN2C(=O)N1CCCCNCCOc1cccc2ccccc12 (configuration not stated)
Activity [6]: Active | Activity [7]: 60% | activity at 0.5 h, 10 µM [8]: 6% | half-life at up to 5 µM [9]: 2.05 h | CLint scaled at up to 5 µM [10]: 5.1 mL/min/kg | CLint scaled at up to 5 µM [11]: 171 mL/min/kg | half-life at up to 5 µM [12]: 0.135 h | minimal effective dose [13]: 10 mg/kg | EC50 [14]: 0.045 µM | Ki [3]: > 1 µM | Ki [4]: > 1 µM | Ki [5]: 0.041 µM

CCc1ccc(OCCNCCCCN2C(=O)C3CCCN3C2=O)cc1 (configuration not stated)
Ki [1]: 0.742 µM
